{
  "source": "ChEMBL document CHEMBL1125920",
  "about": "“Synthesis and biological activity of 5-alkyl-1,7,8-trisubstituted-6-fluoroquinoline-3-carboxylic acids” (1991)",
  "key": {"Enterobacter cloacae": {"tested_on": "Enterobacter cloacae", "assay": "Antibacterial activity against gram negative organism, […] (MA2646)", "type": "functional"}, "Escherichia coli": {"tested_on": "Escherichia coli", "assay": "Antibacterial activity was determined against gram negative organism, E. coli(vogel)", "type": "functional", "summary_of_the_method": "(§1)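 MIC by standard microtitration against a panel of 10 representative Gram-negative and Gram-positive organisms; values reported in µg/mL.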"}, "Klebsiella pneumoniae": {"tested_on": "Klebsiella pneumoniae", "assay": "Antibacterial activity was determined against gram negative organism, K. pneumoniae (MGH-2)", "type": "functional", "summary_of_the_method": "as §1"}, "Mus musculus [1]": {"tested_on": "Mus musculus", "assay": "In vivo subcutaneous protective dose was determined in female charles river CD-1 mice infected with Streptococcus pneumoniae", "type": "functional", "details": "sc, read-out: PD50", "summary_of_the_method": "(§2)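 Acute lethal systemic infection model in mice; drug given by subcutaneous injection; potency read out as median protective dose (PD50), in mg/kg.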"}, "Mus musculus [2]": {"tested_on": "Mus musculus", "assay": "In vivo oral protective dose was determined in female charles river CD-1 mice infected with Escherichia coli (vogel)", "type": "functional", "details": "Mus musculus, po; read-out: PD50", "summary_of_the_method": "(§3)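 Acute lethal systemic infection model in mice; drug given orally by gavage; potency read out as median protective dose (PD50), in mg/kg.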"}, "Mus musculus [3]": {"tested_on": "Mus musculus", "assay": "In vivo oral protective dose was determined in female charles river CD-1 mice infected with Streptococcus pneumoniae", "type": "functional", "details": "read-out: PD50", "summary_of_the_method": "as §3"}, "Mus musculus [4]": {"tested_on": "Mus musculus", "assay": "In vivo subcutaneous protective dose was determined in female charles river CD-1 mice infected with Escherichia coli (vogel)", "type": "functional", "details": "sc, read-out: PD50", "summary_of_the_method": "as §2"}, "Pseudomonas aeruginosa": {"tested_on": "Pseudomonas aeruginosa", "assay": "Antibacterial activity was determined against gram negative organism, Pseudomonas aeruginosa (UI-18)", "type": "functional", "summary_of_the_method": "as §1"}, "Bacteria": {"tested_on": "Bacteria", "assay": "Antibacterial activity was determined against gram negative organism, Providencia rettgeri. (M1771)", "type": "functional", "summary_of_the_method": "as §1"}, "Streptococcus pneumoniae": {"tested_on": "Streptococcus pneumoniae", "assay": "Antibacterial activity was determined against gram positive organism, Streptococcus pneumoniae (SV-1)", "type": "functional", "summary_of_the_method": "as §1"}, "Enterococcus faecalis": {"tested_on": "Enterococcus faecalis", "assay": "Antibacterial activity was determined against gram positive organism, Streptococcus faecalis (MGH-2)", "type": "functional", "summary_of_the_method": "as §1"}, "Streptococcus pyogenes": {"tested_on": "Streptococcus pyogenes", "assay": "Antibacterial activity was determined against gram positive organism, Streptococcus pyogenes (C203)", "type": "functional", "summary_of_the_method": "as §1"}, "Staphylococcus aureus [5]": {"tested_on": "Staphylococcus aureus", "assay": "Antibacterial activity was determined against gram positive organism, Staphylococcus aureus (H228)", "type": "functional", "summary_of_the_method": "as §1"}, "Staphylococcus aureus [6]": {"tested_on": "Staphylococcus aureus", "assay": "Antibacterial activity was determined against gram positive organism, Staphylococcus aureus (UC76)", "type": "functional", "summary_of_the_method": "as §1"}, "[7]": {"assay": "MIC ratio measured as the mean MICs of gram-negative bacteria", "type": "functional", "summary_of_the_method": "(§4)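 Geometric mean of the MICs (µg/mL) over the Gram-negative or the Gram-positive strains of the 10-organism microtitration panel, calculated separately for each class.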"}, "[8]": {"assay": "MIC ratio measured as the mean MICs of gram-positive bacteria", "type": "functional", "summary_of_the_method": "as §4"}, "[9]": {"molecular_target": "DNA gyrase (Escherichia coli) (UniProt P0AES6+P0AES4)"}},
  "data": [
    {"smiles": "Cc1c(F)c(N2CCNC(C)C2)c(F)c2c1c(=O)c(C(=O)O)cn2C1CC1", "note": "(centres undefined)", "values": [
      {"measurement": "MIC", "setting": "Enterobacter cloacae", "result": 0.025, "unit": "µg/mL"},
      {"measurement": "MIC", "setting": "Escherichia coli", "result": 0.025, "unit": "µg/mL"},
      {"measurement": "MIC", "setting": "Klebsiella pneumoniae", "result": 0.05, "unit": "µg/mL"},
      {"measurement": "ED50", "setting": "Mus musculus [1]", "result": 11, "unit": "mg/kg"},
      {"measurement": "ED50", "setting": "Mus musculus [2]", "result": 0.75, "unit": "mg/kg"},
      {"measurement": "ED50", "setting": "Mus musculus [3]", "result": 12, "unit": "mg/kg"},
      {"measurement": "ED50", "setting": "Mus musculus [4]", "result": 0.4, "unit": "mg/kg"},
      {"measurement": "MIC", "setting": "Pseudomonas aeruginosa", "result": 0.4, "unit": "µg/mL"},
      {"measurement": "MIC", "setting": "Bacteria", "result": 0.1, "unit": "µg/mL"},
      {"measurement": "MIC", "setting": "Streptococcus pneumoniae", "result": 0.025, "unit": "µg/mL"},
      {"measurement": "MIC", "setting": "Enterococcus faecalis", "result": 0.1, "unit": "µg/mL"},
      {"measurement": "MIC", "setting": "Streptococcus pyogenes", "result": 0.05, "unit": "µg/mL"},
      {"measurement": "MIC", "setting": "Staphylococcus aureus [5]", "result": 0.025, "unit": "µg/mL"},
      {"measurement": "MIC", "setting": "Staphylococcus aureus [6]", "result": 0.013, "unit": "µg/mL"},
      {"measurement": "Ratio", "setting": "[7]", "result": 0.066},
      {"measurement": "Ratio", "setting": "[8]", "result": 0.033},
      {"measurement": "DNA cleavage", "setting": "[9]", "result": 3, "unit": "µg/mL"}
    ]},
    {"smiles": "Cc1c(F)c(N2CCC(N)C2)c(F)c2c1c(=O)c(C(=O)O)cn2C1CC1", "note": "(centres undefined)", "values": [
      {"measurement": "MIC", "setting": "Enterobacter cloacae", "result": 0.006, "unit": "µg/mL"},
      {"measurement": "MIC", "setting": "Escherichia coli", "result": 0.006, "unit": "µg/mL"},
      {"measurement": "MIC", "setting": "Klebsiella pneumoniae", "result": 0.013, "unit": "µg/mL"},
      {"measurement": "ED50", "setting": "Mus musculus [1]", "result": 1.6, "unit": "mg/kg"},
      {"measurement": "ED50", "setting": "Mus musculus [2]", "result": 2, "unit": "mg/kg"},
      {"measurement": "ED50", "setting": "Mus musculus [3]", "result": 3, "unit": "mg/kg"},
      {"measurement": "ED50", "setting": "Mus musculus [4]", "result": 0.5, "unit": "mg/kg"},
      {"measurement": "MIC", "setting": "Pseudomonas aeruginosa", "result": 0.4, "unit": "µg/mL"},
      {"measurement": "MIC", "setting": "Bacteria", "result": 0.025, "unit": "µg/mL"},
      {"measurement": "MIC", "setting": "Streptococcus pneumoniae", "result": 0.003, "unit": "µg/mL"},
      {"measurement": "MIC", "setting": "Enterococcus faecalis", "result": 0.025, "unit": "µg/mL"},
      {"measurement": "MIC", "setting": "Streptococcus pyogenes", "result": 0.013, "unit": "µg/mL"},
      {"measurement": "MIC", "setting": "Staphylococcus aureus [5]", "result": 0.013, "unit": "µg/mL"},
      {"measurement": "MIC", "setting": "Staphylococcus aureus [6]", "result": 0.003, "unit": "µg/mL"},
      {"measurement": "Ratio", "setting": "[7]", "result": 0.021},
      {"measurement": "Ratio", "setting": "[8]", "result": 0.0082},
      {"measurement": "DNA cleavage", "setting": "[9]", "result": 3, "unit": "µg/mL"}
    ]}
  ]
}
